Holding throughout (assay type): organism-based
Assay [1] has as its target T1, Angiotensin-converting enzyme (Rattus norvegicus) (UniProt P47820).
T1 sequence (whole entry): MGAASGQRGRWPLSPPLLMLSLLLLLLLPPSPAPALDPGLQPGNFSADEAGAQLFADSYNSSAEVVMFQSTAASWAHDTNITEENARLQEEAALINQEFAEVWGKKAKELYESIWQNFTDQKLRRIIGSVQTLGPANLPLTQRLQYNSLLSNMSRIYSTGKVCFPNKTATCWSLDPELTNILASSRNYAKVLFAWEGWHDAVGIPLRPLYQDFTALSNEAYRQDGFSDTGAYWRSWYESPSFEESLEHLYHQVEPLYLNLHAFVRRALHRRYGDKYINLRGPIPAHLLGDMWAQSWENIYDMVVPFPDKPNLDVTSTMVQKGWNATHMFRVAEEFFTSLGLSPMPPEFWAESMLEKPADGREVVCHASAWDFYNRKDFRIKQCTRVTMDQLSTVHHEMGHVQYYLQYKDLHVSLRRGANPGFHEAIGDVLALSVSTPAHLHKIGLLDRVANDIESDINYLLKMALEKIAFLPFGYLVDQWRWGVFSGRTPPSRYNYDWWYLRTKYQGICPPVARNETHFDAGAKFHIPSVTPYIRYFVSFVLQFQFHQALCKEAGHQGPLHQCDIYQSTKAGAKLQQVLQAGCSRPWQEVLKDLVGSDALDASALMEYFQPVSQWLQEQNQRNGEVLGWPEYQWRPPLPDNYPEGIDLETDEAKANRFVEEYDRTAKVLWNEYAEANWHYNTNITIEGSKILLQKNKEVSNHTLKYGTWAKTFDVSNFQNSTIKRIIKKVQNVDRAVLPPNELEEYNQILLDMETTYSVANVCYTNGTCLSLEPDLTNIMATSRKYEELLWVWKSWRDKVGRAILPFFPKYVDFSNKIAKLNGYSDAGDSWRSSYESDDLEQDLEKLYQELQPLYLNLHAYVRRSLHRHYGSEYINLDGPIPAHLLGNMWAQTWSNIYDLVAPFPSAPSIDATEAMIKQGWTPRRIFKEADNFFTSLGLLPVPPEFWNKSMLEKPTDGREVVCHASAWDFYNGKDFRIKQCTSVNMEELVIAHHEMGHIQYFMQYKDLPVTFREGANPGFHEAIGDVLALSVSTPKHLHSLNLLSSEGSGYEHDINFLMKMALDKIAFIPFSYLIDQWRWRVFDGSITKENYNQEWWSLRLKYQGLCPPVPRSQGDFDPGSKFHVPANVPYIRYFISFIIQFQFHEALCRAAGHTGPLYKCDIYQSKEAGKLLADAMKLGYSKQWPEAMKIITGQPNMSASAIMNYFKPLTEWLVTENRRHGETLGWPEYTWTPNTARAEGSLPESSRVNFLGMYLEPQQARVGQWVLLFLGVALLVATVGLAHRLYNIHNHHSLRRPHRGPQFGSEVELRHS
As to the kind of experiment: Compound was tested for plasma inhibition of Angiotensin I converting enzyme activity in the conscious rat. Expressed as Inhibition of AI pressor response at 1 hr at a dose of 13.1 mg/kg po. Also noted: dose 13.1 mg/kg. In outline:
(§1)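 Male conscious normotensive Sprague-Dawley rats (275-390 g), given femoral arterial and venous catheters under methohexital sodium (75 mg/kg ip) anesthesia. Next day, pressor responses to three angiotensin-I challenges (300 ng/kg iv) recorded by direct arterial pressure. Compound then dosed orally, and AI challenge repeated at set times. Each post-dose response compared with the mean of the three baseline responses, giving % inhibition.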

In assay [2] the target is T1, Angiotensin-converting enzyme (Rattus norvegicus). Nature of the assay: Compound was tested for plasma inhibition of Angiotensin I converting enzyme activity in the conscious rat. Expressed as Inhibition of AI pressor response at 4 hr at a dose of 13.1 mg/kg po. Also on record: dose 13.1 mg/kg. The essentials: (§2)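 Male conscious normotensive Sprague-Dawley rats (275-390 g), prepared under methohexital sodium (75 mg/kg ip) with femoral arterial and venous catheters. The next day, pressor responses to three angiotensin-I challenges (300 ng/kg iv) were recorded. Compound was then given orally and angiotensin-I challenges were repeated at set times. Percent inhibition is relative to the mean of the three baseline responses.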

Assay [3] has the same target. Nature of the assay: Compound was tested for plasma inhibition of Angiotensin I converting enzyme activity in the conscious rat. Expressed as Inhibition of AI pressor response at 2 hr at a dose of 13.1 mg/kg po. Also on record: dose 13.1 mg/kg. In outline: as §1
The target is the same in assay [4]. As to the kind of experiment: Compound was tested for plasma inhibition of Angiotensin I converting enzyme activity in the conscious rat. Expressed as Inhibition of AI pressor response at 6 hr at a dose of 13.1 mg/kg po. Also noted: dose 13.1 mg/kg. In outline: as §2
Assay [5] has the same target. Nature of the assay: Compound was tested for plasma inhibition of Angiotensin I converting enzyme activity in the conscious rat. Expressed as Inhibition of AI pressor response at 1 hr at a dose of 10 mg/kg po. Also noted: dose 10 mg/kg. In outline:
as §1

Assay [6] has the same target. As to the kind of experiment: Compound was tested for plasma inhibition of Angiotensin I converting enzyme activity in the conscious rat. Expressed as Inhibition of AI pressor response at 2 hr at a dose of 10 mg/kg po. Also on record: dose 10 mg/kg. The essentials: as §1
The target is the same in assay [7]. As to the kind of experiment: Compound was tested for plasma inhibition of Angiotensin I converting enzyme activity in the conscious rat. Expressed as Inhibition of AI pressor response at 4 hr at a dose of 10 mg/kg po. Also noted: dose 10 mg/kg. In outline: as §1
Assay [8] shares this target. Nature of the assay: Compound was tested for plasma inhibition of Angiotensin I converting enzyme activity in the conscious rat. Expressed as Inhibition of AI pressor response at 6 hr at a dose of 10 mg/kg po. Also on record: dose 10 mg/kg. In outline:
as §2

The target is the same in assay [9]. As to the kind of experiment: Compound was tested for plasma inhibition of Angiotensin I converting enzyme activity in the conscious rat. Expressed as Inhibition of AI pressor response at 2 hr at a dose of 12.8 mg/kg po. Also noted: dose 12.8 mg/kg. In outline: as §1
The target is the same in assay [10]. Nature of the assay: Compound was tested for plasma inhibition of Angiotensin I converting enzyme activity in the conscious rat. Expressed as Inhibition of AI pressor response at 1 hr at a dose of 12.8 mg/kg po. Also on record: dose 12.8 mg/kg. The essentials:
as §1

Assay [11] shares this target. Nature of the assay: Compound was tested for plasma inhibition of Angiotensin I converting enzyme activity in the conscious rat. Expressed as Inhibition of AI pressor response at 6 hr at a dose of 12.8 mg/kg po. Also on record: dose 12.8 mg/kg. In outline: as §2
For assay [12] the target is unchanged. Nature of the assay: Compound was tested for plasma inhibition of Angiotensin I converting enzyme activity in the conscious rat. Expressed as Inhibition of AI pressor response at 4 hr at a dose of 12.8 mg/kg po. Also noted: dose 12.8 mg/kg. In outline: as §1

As to `CCCCOC(=O)[C@H](Cc1ccc(O)cc1)NC(=O)C1(NC(=O)[C@H](SC(=O)C(C)C)C(C)C)CCCC1`, the inhibition (in general, the percentage by which the read-out fell short of the control) in assay [1] came to 27%; in [2], 25%; in assay [3] it was 16%.
In the case of `CC(=O)S[C@@H](C(=O)NC1(C(=O)N[C@@H](Cc2ccc(O)cc2)C(=O)OCc2ccccc2)CCCC1)C(C)C`, the inhibition was 28% in assay [4], 72% in [1], 54% in assay [2] and 74% in assay [3].
On to `CCOC(=O)[C@H](Cc1ccc(O)cc1)NC(=O)C1(NC(=O)[C@H](SC(C)=O)C(C)C)CCCC1`, for which the inhibition amounted to 86% in assay [5], 81% in assay [6], 83% in assay [7] and 47% in [8].
For `CCCCOC(=O)[C@H](Cc1ccc(OC)cc1)NC(=O)C1(NC(=O)[C@H](SC(C)=O)C(C)C)CCCC1`, the inhibition in assay [9] turned out to be 70%; in assay [10] it was 75%; in assay [11], 58%; in assay [7] it was 65%.
On to `CCCCOC(=O)[C@H](Cc1ccc(O)cc1)NC(=O)C1(NC(=O)[C@H](SC(=O)CCC)C(C)C)CCCC1`, for which the inhibition in [4] was 69%; in assay [1], 82%; in assay [2], 76%; in assay [3] it was 85%.
For `COC(=O)[C@H](Cc1ccc(O)cc1)NC(=O)C1(NC(=O)[C@H](SC(C)=O)C(C)C)CCCC1`, the inhibition was 76% in assay [5], 72% in [6], 25% in assay [7] and 14% in assay [8].
In the case of `CCCCCCOC(=O)[C@H](Cc1ccc(O)cc1)NC(=O)C1(NC(=O)[C@H](SC(C)=O)C(C)C)CCCC1`, the inhibition in assay [4] amounted to 16%; in assay [1], 64%; in assay [2], 61%; in [3] it was 78%.
For the compound `CCOC(=O)[C@H](Cc1ccc(OC(C)=O)cc1)NC(=O)C1(NC(=O)[C@H](SC(C)=O)C(C)C)CCCC1`, the inhibition in assay [12] is 31%; in [9] it was 52%; in assay [10] it was 64%; in assay [11] it was 16%.
